This is one part of a sample in which hits are shown more often than they occur.
pCIP destab = p/CIP protein destabilization | decrease of EGFP signal, % at 10 µM | AID 1984 | actives 0.01% (n = 290,000) | F442A p/CIP-EGFP cells, EGFP fluorescence, 16 h;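 active means EGFP signal decrease of at least 30% at 10 µM or well 3 SD below plate mean, unless failing retest; inactive means the rest, including hits failing retest or dose response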
Dynein cargo inh = dynein cargo transport inhibition; 3617.4 mouse cells, GR-EGFP nuclear translocation imaging; test concentration mostly 20 µM; stimulated with dexamethasone, 1 µM; active compounds read low; actives 0.47% (n = 220,000); z-score, hits read low;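 active means plate z-score of nuclear minus cytoplasmic receptor signal below a set negative limit, without overly bright fluorescence or cell loss, cut at about -3.5 in these data, passing the limit was not always enough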;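 further: z-score of nuclear minus cytoplasmic ring GR-EGFP intensity difference per well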
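Buffer or medium: tet-free, stripped-serum medium; Also added: dexamethasone, 1.0 µM final; Technique: high-content fluorescence imaging after fixation; Times: 48 h induction, 1 h compound, 30 min dex at 37 °C; Read-out: per-cell GR-EGFP intensity, nucleus versus surrounding cytoplasmic ring, well-averaged.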
CHOP inh = inhibitors of CHOP induction in ER stress response; actives 3.8% (n = 220,000); CHO-K1 CHOP-promoter luciferase, tunicamycin-induced, 15-18 h; inhibition, % at 10 µM;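 active means compounds that reduced the stress-induced luciferase reporter signal by more than about 70% of percent inhibition, limit read from the data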;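 further: 0% = tunicamycin plus vehicle and 100% = wells without tunicamycin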
XBP1 UPR activ = activators of adaptive arm of unfolded protein response (XBP1) | CHO-XBP1 luciferase reporter, IRE1-XBP1 UPR activation, luminescence; percent of tunicamycin response, DMSO as zero | activation, % at 20 µM | AID 463104 | actives 0.33% (n = 330,000);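 active means versus positive control, 20 µM dose yields 30% or more activation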;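 further: 100% = tunicamycin at 10 µg/mL and 0% = DMSO only wells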
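Assay system: IRE1-XBP1 luciferase reporter CHO line. Input: 1000 cells/well. Buffer or medium: F12 with 10% serum. Doses: 20 µM, 1% DMSO. Times: overnight seeding at 37 °C, 6 h compound treatment at 37 °C. Technique: Steady-Glo luciferase glow luminescence, 10 min after reagent addition.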
CHOP UPR activ = apoptotic UPR (CHOP) activation; AID 449763; activation, % at 10 µM; actives 0.34% (n = 330,000); CHO-CHOP luciferase reporter, luminescence; percent of tunicamycin response over DMSO baseline;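 active means at 10 µM dose, activation of 40% or more, normalized to positive control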;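 further: 100% = tunicamycin at 10 µg/mL and 0% = DMSO alone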
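Material: CHO-CHOP cells, stable luciferase reporter of PERK-eIF2a-CHOP signalling; quantity: 500 reporter cells seeded per well; buffer or medium: F12 medium containing 10% fetal bovine serum; compound: one dose, 10 µM in 0.5% DMSO; incubation: 6 h compound treatment, 37 °C; measured by: Steady-Glo luciferase luminescence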
Beta2AR agonist = human beta-2 adrenergic receptor agonism by FAP; P07550; actives 0.43% (n = 340,000); response, % (concentration not given with the values); Am2.2-beta2AR cells, FAP receptor internalization, flow cytometry;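 active means response above a set limit, near 3 SD of response in nonfluorescent compounds, cut at about 42% in these data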
Active calls of the source: *; ! = not active in a repeat.

C[C@H](CO)N1C[C@H](C)[C@@H](CN(C)S(=O)(=O)c2ccccc2)Oc2c(NS(=O)(=O)c3ccc(F)cc3)cccc2C1=O was read as XBP1 UPR activ 0.3, CHOP UPR activ 0.7 and Beta2AR agonist -0.4.
`O=C(COC(=O)C12CC3CC(CC(C3)C1)C2)Nc1nc2c(F)c(F)c(F)cc2s1` gave pCIP destab -17.5, Dynein cargo inh 0.0838, CHOP inh 94.6*, XBP1 UPR activ -3.7, CHOP UPR activ -0.1 and Beta2AR agonist 2.7.
For Cc1cnn(C(=S)NCc2ccc(Cl)cc2)c1 the results were pCIP destab -10.3, Dynein cargo inh -1.3, CHOP inh 73.6*, XBP1 UPR activ 1.9 and CHOP UPR activ -1.5.
Screening CS(=O)(=O)N(CC(=O)Nc1ccccc1Sc1ccccc1)c1cccc(Br)c1 returned pCIP destab -1.0, Dynein cargo inh -0.968, CHOP inh 77.1*, XBP1 UPR activ -4.6, CHOP UPR activ -0.3 and Beta2AR agonist -4.4.
For Cn1cnc([N+](=O)[O-])c1N=C(N)N the results were pCIP destab -2.2, Dynein cargo inh 1.29, CHOP inh -2.0, XBP1 UPR activ 0.6, CHOP UPR activ -0.9 and Beta2AR agonist 0.3.
O=C(Nc1ccc(S(=O)(=O)N2CCCCCC2)cc1)C1CCCO1 (stereo unspecified) was read as pCIP destab -11.6, Dynein cargo inh -0.208, CHOP inh 16.3, XBP1 UPR activ -0.7, CHOP UPR activ 0.6 and Beta2AR agonist 12.1.
`CCSc1nnc(NC(=O)c2ccccc2C)s1` gave pCIP destab 14.4, Dynein cargo inh -0.595, CHOP inh -35.0, XBP1 UPR activ -3.8, CHOP UPR activ 3.6 and Beta2AR agonist -4.4.
CCc1cccc(CC)c1NC(=O)COC(=O)/C(C#N)=C/c1ccc(OC)cc1 was read as pCIP destab -0.3, Dynein cargo inh -0.32, CHOP inh 75.0*, XBP1 UPR activ -1.5, CHOP UPR activ 0.7 and Beta2AR agonist -6.1.
Screening Cc1onc(-c2ccccc2)c1C(=O)N(Cc1ccccc1)C(C)C returned pCIP destab -2.4, XBP1 UPR activ -0.8, CHOP UPR activ 1.2 and Beta2AR agonist -9.5.
For COc1cc(/C=C2/NC(=O)NC2=O)cc(Br)c1OCc1ccccc1 the results were pCIP destab -19.0, Dynein cargo inh 0.197, CHOP inh 94.4*, XBP1 UPR activ 2.5, CHOP UPR activ -1.1 and Beta2AR agonist 9.3.
For O=C(Nc1nc2ccc(F)cc2s1)C1CCN(S(=O)(=O)c2cc([N+](=O)[O-])ccc2Cl)CC1 the results were pCIP destab -4.1, Dynein cargo inh 0.301, CHOP inh 90.0*, XBP1 UPR activ -1.7, CHOP UPR activ 9.9 and Beta2AR agonist -6.7.
COc1cccc(N(C(=O)Cn2nnc(-c3cccs3)n2)C(C(=O)NC(C)C)c2ccc(C)o2)c1 (stereo unspecified) was read as pCIP destab -12.8, Dynein cargo inh 1.87, CHOP inh 92.7*, XBP1 UPR activ -3.2, CHOP UPR activ -3.1 and Beta2AR agonist -6.1.
Screening O=C(Nc1nc2cc(Cl)ccc2s1)C1CCCN(S(=O)(=O)c2cccc3cccnc23)C1 (stereo unspecified) returned pCIP destab 2.6, Dynein cargo inh -0.354, CHOP inh 74.8*, XBP1 UPR activ 1.2, CHOP UPR activ 2.2 and Beta2AR agonist -7.9.
For COc1cc2c(=O)n(CC3CCCO3)c(=O)n(CC(=O)Nc3ccccc3)c2cc1OC (stereo unspecified) the results were pCIP destab -4.5, XBP1 UPR activ 1.0, CHOP UPR activ -0.7 and Beta2AR agonist 0.0.
`CC(C)Oc1cc(NC(=O)CS(=O)CC(=O)N(C)C)c(Cl)cc1Cl` (stereo unspecified) gave pCIP destab -18.9, Dynein cargo inh 0.337, CHOP inh 14.4, XBP1 UPR activ -1.7, CHOP UPR activ 0.9 and Beta2AR agonist 7.2.
Screening CCC(=O)Nc1ccc(NC(=O)c2cc3ccccc3o2)c(OC)c1 returned pCIP destab -6.0, XBP1 UPR activ 0.3, CHOP UPR activ 6.1 and Beta2AR agonist 8.4.
Screening COc1ccc(C2c3sc(=O)[nH]c3SC3C4CCC(C4)C23)cc1 (stereo unspecified) returned pCIP destab -3.7, Dynein cargo inh -0.164, CHOP inh 88.4*, XBP1 UPR activ -2.3, CHOP UPR activ -2.4 and Beta2AR agonist 3.0.
For O=C(/C(C=Nc1ccc(F)cc1)=C(/O)c1ccco1)C(F)(F)F the results were pCIP destab -12.3, Dynein cargo inh 1.6, CHOP inh 1.9, XBP1 UPR activ -0.4, CHOP UPR activ 4.4 and Beta2AR agonist -7.7.
For COCC(C)NC(=O)CCSc1nc(-c2ccc(OC)cc2)cc(C(F)(F)F)n1 (stereo unspecified) the results were pCIP destab -1.5, Dynein cargo inh -0.368, CHOP inh 17.2, XBP1 UPR activ 0.0, CHOP UPR activ -1.6 and Beta2AR agonist 2.9.
Screening Cc1cccc(-n2c(=S)[nH]c3sc4c(c3c2=O)CCc2ccccc2-4)c1 returned pCIP destab -2.8, Dynein cargo inh -0.395, CHOP inh 5.7, XBP1 UPR activ -0.6, CHOP UPR activ 2.1 and Beta2AR agonist 6.5.
For COc1cc(/C=C/C(=O)OCC(=O)Nc2cc(C(F)(F)F)ccc2N2CCOCC2)ccc1O the results were pCIP destab 14.0, Dynein cargo inh -0.388, CHOP inh 26.3, XBP1 UPR activ 3.6, CHOP UPR activ -1.5 and Beta2AR agonist -1.0.
COc1ccc(Br)cc1/C=C/C(=O)c1ccc(NC(C)=O)cc1 was read as pCIP destab -7.4, Dynein cargo inh -3.51*, CHOP inh -19.6 and Beta2AR agonist -11.3.
`NC(=O)CC(NC(=O)Cc1ccc(Br)cc1)c1ccc(N2CCC(Br)CC2)c([N+](=O)[O-])c1` (stereo unspecified) gave pCIP destab -1.4, Dynein cargo inh 0.679, CHOP inh 87.1*, XBP1 UPR activ -2.7, CHOP UPR activ -1.8 and Beta2AR agonist -10.8.
`COc1ccc(Cl)cc1NC(=O)C(C)N1CCN(C/C=C/c2ccccc2)CC1` (stereo unspecified) gave pCIP destab -3.1, Dynein cargo inh 0.629, CHOP inh 73.5*, XBP1 UPR activ -3.0, CHOP UPR activ 1.5 and Beta2AR agonist -6.2.
O=C1C(Cl)=C(N2CCN(c3ccccc3[N+](=O)[O-])CC2)C(=O)c2ccccc21 was read as pCIP destab -8.5, Dynein cargo inh -3.49, CHOP inh 31.2 and Beta2AR agonist 81.4*.
Screening NC(=O)Nc1n[nH]c(-c2ccccc2)n1 returned pCIP destab -1.3, Dynein cargo inh 0.215, CHOP inh -6.5 and Beta2AR agonist 2.7.

Assay outcomes (PubChem BioAssay)
